How the values were obtained:
HBV core protein = HBV core protein (Hepatitis B virus genotype D subtype ayw, UniProt P03146); experiment: Western blot assay of HBV core protein dephosphorylation in AML12HBV_DE11 cells; type: cell-based; conditions: 30 h, ENAN-34017 2 µM, Bay 41-4109 2 µM, entecavir 1 µM
Procedure, shortened: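 Controls: cells kept with tetracycline, or tetracycline-free and mock treated. Test cells tetracycline-free, treated 30 h, then lysed in LDS loading buffer and boiled 100 °C for 20 min. Run on 12% Bis-Tris gel in MOPS buffer, transferred to PVDF. Hyper-phosphorylated and dephosphorylated/hypophosphorylated core protein detected by western blot; β-actin loading control.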

[1] = test system: HBV replication in HepDES19 cells; experiment: Antiviral assay in HepDES19 cells; type: cell-based; conditions: Hepatitis B virus, HepDES19, read-out: EC50, inhibition of HBV-DNA replication
Procedure, shortened: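 HepG2-derived line with a tetracycline-inducible, envelope-deficient HBV genome; seeded in 24-well plates and kept tetracycline-free for 2 days. Then mock or twofold serial dilution for a further 4 days. Cytoplasmic HBV core DNA extracted and measured by qPCR. EC50 from regression on biologically triplicate experiments, two independent experiments.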

[2] = test system: cytoplasmic HBV-DNA replication in AML12HBV10 cells; experiment: Antiviral assay in AML12HBV10 cells; type: cell-based, hepatitis B virus; conditions: for Anti-HBV potency compared with 27 (58031), in words: SAR statement of the text
Procedure, shortened: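 AML12-derived mouse hepatocyte line carrying a tetracycline-inducible, envelope-deficient HBV genome; seeded at 2 × 10^4 cells/well in tetracycline-free medium. Next day, mock or twofold serial dilution (10 to 0.08 µM) for 48 h. Cells lysed in Tris-HCl pH 7.5/EDTA/NaCl/1% NP-40. Half the lysate NaOH-denatured, neutralised, dot-blotted and hybridised with 32P-labelled HBV minus-strand riboprobe. Phosphorimager quantification; EC50 = concentration reducing HBV DNA by 50%.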

AML12HBV10 cells = experiment: Cytotoxicity assay in AML12HBV10 cells; type: cell-based, mouse
Procedure, shortened: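 Cells treated in tetracycline-free medium, as in the antiviral assay, with twofold serial dilution from 50 to 1.56 µM for 48 h. Viability checked by microscopy and measured by MTT. CC50 = concentration reducing viability by 50%.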

Chain of HBV core protein (P03146 whole entry): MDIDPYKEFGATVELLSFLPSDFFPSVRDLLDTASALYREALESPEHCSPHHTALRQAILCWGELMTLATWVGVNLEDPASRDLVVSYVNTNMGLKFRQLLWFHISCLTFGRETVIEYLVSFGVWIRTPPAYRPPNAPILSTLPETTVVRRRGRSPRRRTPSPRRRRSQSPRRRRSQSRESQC

Structure (SMILES) | Effect on Cp dephosphorylation (HBV core protein) | Anti-HBV potency compared with 27 (58031), in words ([2]; AML12HBV10 cells) | also measured
O=C1CCN(C(=O)Nc2ccc(F)c(Cl)c2)CN1Cc1ccc(F)cc1F [Compound 27, N-(3-chloro-4-fluorophenyl)-3-(2,4-difluorobenzyl)-4-oxotetrahydropyrimidine-1(2H)-carboxamide] | inhibited Cp dephosphorylation | – | EC50 [1]: 840 nM; EC50 (50% inhibitory concentration of cytoplasmic HBV-DNA replication) ([2]; AML12HBV10 cells, 48 h treatment, dot-blot hybridization): submicromolar; Potency increase relative to 21 ([2]; AML12HBV10 cells, EC50 ratio): fourfold potency increase; EC50 ([2]; Hepatitis B virus, AML12HBV10, 48 h, read-out: EC50 (50% inhibitory concentration of cytoplasmic HBV-DNA replication)): 520 nM; Cytotoxicity at 50 μM (AML12HBV10 cells): no cytotoxicity
O=C(NC1CN(C(=O)Nc2ccc(F)c(Cl)c2)CN(Cc2ccc(F)cc2F)C1=O)c1ccc(F)cc1F (stereo not shown) [Compound 53, N-(3-chloro-4-fluorophenyl)-5-(2,4-difluorobenzamido)-3-(2,4-difluorobenzyl)-4-oxotetrahydropyrimidine-1(2H)-carboxamide] | – | comparable or slightly better potencies | –
Cc1ccc(S(=O)(=O)NC2CN(C(=O)Nc3ccc(F)c(Cl)c3)CN(Cc3ccc(F)cc3F)C2=O)cc1 (stereo not shown) [Compound 54, N-(3-chloro-4-fluorophenyl)-3-(2,4-difluorobenzyl)-5-(4-methylphenylsulfonamido)-4-oxotetrahydropyrimidine-1(2H)-carboxamide] | – | comparable or slightly better potencies | –
C=CC(=O)NC1CN(C(=O)Nc2ccc(F)c(Cl)c2)CN(Cc2ccc(F)cc2F)C1=O (stereo not shown) [Compound 55, 5-acrylamido-N-(3-chloro-4-fluorophenyl)-3-(2,4-difluorobenzyl)-4-oxotetrahydropyrimidine-1(2H)-carboxamide] | – | comparable or slightly better potencies | –
C=C1[C@H](CO)[C@@H](O)C[C@@H]1n1cnc2c(=O)[nH]c(N)nc21 [entecavir, reference compound] | did not affect Cp dephosphorylation | – | –

Source: paper PMC7797712 (Medicinal Chemistry Research, 2021)
